We go through 5 compounds from ChEMBL document CHEMBL1799968, “Dimethyl-diphenyl-propanamide derivatives as nonsteroidal dissociated glucocorticoid receptor agonists” (J Med Chem, 2010).

Each structure is given as a SMILES string. A value given as a limit tells only on which side of the number the result lay.

The target in one test is T1, Estrogen receptor (Homo sapiens, UniProt P03372).
T1 sequence (P03372 whole entry): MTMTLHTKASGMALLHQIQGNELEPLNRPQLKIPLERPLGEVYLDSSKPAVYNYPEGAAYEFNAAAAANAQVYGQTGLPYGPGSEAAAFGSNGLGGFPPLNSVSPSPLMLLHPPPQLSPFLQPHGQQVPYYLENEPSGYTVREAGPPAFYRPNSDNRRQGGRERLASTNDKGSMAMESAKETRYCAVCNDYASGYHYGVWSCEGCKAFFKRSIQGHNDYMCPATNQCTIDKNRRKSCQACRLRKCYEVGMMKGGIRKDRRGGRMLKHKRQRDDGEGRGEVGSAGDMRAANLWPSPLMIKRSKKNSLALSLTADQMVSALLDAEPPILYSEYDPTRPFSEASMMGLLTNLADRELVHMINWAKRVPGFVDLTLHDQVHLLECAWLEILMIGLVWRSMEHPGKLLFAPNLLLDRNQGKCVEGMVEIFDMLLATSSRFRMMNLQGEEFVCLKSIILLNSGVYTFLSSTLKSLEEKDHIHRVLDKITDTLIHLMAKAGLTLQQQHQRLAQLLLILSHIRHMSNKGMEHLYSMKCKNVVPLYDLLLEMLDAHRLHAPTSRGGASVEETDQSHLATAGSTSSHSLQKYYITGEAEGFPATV
Put plainly: Binding affinity to ERalpha by fluorescence polarization assay. The method, boiled down: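 Fluorescence polarization competition of test compound against a fluorescently labelled ligand for binding to full-length receptor or its ligand-binding domain.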
A general note: In fluorescence polarisation assays a small probe gives low polarisation when free and higher when bound to something large.

For test [1], the target named is T2, Glucocorticoid receptor (Homo sapiens, UniProt P04150).
T2 sequence (P04150 whole entry): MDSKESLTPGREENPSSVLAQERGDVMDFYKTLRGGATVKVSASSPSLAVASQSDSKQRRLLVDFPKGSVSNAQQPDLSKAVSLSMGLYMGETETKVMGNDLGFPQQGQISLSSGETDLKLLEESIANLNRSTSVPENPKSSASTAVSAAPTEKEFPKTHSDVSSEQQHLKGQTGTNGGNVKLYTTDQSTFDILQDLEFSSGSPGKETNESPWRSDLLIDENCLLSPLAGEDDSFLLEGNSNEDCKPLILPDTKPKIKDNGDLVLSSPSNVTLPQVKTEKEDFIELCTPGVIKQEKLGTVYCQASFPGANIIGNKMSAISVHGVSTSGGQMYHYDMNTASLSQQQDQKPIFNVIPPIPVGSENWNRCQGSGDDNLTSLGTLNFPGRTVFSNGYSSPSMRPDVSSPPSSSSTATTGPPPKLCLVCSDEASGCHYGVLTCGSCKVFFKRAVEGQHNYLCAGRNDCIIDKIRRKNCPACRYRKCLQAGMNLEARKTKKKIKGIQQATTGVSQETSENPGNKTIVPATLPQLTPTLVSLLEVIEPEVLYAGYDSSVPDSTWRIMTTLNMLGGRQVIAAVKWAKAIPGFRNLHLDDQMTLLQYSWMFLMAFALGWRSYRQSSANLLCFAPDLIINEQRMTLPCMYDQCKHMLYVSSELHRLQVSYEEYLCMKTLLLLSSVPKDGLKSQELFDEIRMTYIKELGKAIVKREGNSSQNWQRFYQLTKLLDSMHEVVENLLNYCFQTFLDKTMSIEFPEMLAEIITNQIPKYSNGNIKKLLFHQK
In words: Transrepression activity of glucocorticoid receptor in human A549 cells expressing AP-1 assessed as inhibition of PMA-induced AP-1 activity by luciferase reporter gene assay. It counts as cell-based. Background: A reporter such as luciferase makes a cellular process visible.

The target in test [2] is T2, Glucocorticoid receptor. Put plainly: Transactivation activity of glucocorticoid receptor ligand binding domain expressed in human NP-1 Hela cells co-expressing GAL4 DNA binding domain by luciferase reporter gene assay. It counts as cell-based.
In test [3] the target is T2, Glucocorticoid receptor. In words: Transrepression activity of glucocorticoid receptor in human A549 cells assessed as inhibition of IL1beta-stimulated NFkappaB-dependent E-selectin transcription by luciferase reporter gene assay. It counts as cell-based.
Test [4] addresses T3, Glucocorticoid receptor (Homo sapiens) (UniProt P04150).
T3 sequence (whole entry): T2 sequence (P04150 whole entry)
In words: Transrepression activity of glucocorticoid receptor in human A549 cells assessed as inhibition of IL1beta-stimulated NFkappaB-dependent E-selectin transcription by luciferase reporter gene assay relative to Dexamethasone. It counts as cell-based.

In test [5] the target is T3, Glucocorticoid receptor (Homo sapiens). In words: Transactivation activity of glucocorticoid receptor ligand binding domain expressed in human NP-1 Hela cells co-expressing GAL4 DNA binding domain by luciferase reporter gene assay relative to Dexamethasone. It counts as cell-based. In short, it runs like this: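 HeLa NP-1 cells stably carrying a GAL4 DBD–human GR LBD chimera with a GAL4 luciferase reporter. Agonist activity was read as increased luciferase activity.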

The target of test [6] is T2, Glucocorticoid receptor. In words: Transactivation activity at glucocorticoid receptor in human 13D3/Huh7 cells assessed as induction of tyrosine aminotransferase activity after 24 hrs. It counts as cell-based, Huh-7.
Test [7] deals with T4, Mineralocorticoid receptor (Homo sapiens, UniProt P08235).
T4 sequence (P08235 whole entry): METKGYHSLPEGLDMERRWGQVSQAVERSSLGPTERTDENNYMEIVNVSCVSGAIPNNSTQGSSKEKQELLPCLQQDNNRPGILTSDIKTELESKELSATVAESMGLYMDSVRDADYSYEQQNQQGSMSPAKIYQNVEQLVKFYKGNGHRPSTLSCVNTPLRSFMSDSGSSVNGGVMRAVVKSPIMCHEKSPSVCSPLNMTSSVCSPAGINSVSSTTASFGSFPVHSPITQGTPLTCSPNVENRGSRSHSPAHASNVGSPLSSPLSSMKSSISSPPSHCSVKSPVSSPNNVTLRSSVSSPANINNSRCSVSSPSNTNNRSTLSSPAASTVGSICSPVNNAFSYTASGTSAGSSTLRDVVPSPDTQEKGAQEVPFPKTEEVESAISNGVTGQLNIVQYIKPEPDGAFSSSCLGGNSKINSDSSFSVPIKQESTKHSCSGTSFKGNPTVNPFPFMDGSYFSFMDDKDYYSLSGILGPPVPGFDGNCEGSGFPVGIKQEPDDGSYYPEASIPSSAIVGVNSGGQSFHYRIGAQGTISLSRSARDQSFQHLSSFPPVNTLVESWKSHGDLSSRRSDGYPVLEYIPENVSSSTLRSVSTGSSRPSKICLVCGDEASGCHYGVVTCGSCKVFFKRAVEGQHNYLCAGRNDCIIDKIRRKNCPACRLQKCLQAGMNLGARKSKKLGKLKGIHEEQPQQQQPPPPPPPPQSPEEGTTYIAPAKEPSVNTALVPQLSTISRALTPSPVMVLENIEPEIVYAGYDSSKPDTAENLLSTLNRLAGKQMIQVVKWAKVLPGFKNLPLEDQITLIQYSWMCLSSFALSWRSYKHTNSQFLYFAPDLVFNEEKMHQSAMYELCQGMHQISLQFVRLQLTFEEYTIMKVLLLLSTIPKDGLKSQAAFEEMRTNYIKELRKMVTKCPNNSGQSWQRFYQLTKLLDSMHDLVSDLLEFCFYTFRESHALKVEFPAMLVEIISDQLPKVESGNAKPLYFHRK
Put plainly: Agonist activity at mineralocorticoid receptor in human A549 cells. It counts as functional, cell-based.

Test [8] in a line: Selectivity ratio of Ki of GRapha to Ki of progesterone receptor.

Consider `CC(C)(C(=O)Nc1nccs1)[C@@H](c1ccccc1)c1ccc(O)c(F)c1`, for which the Ki (in general, the dissociation constant of the complex between target and ligand, obtained from inhibition or displacement) on Estrogen receptor was greater than 50 µM. Also, the EC50 (usually the concentration needed to bring the measured effect to its halfway point) on Glucocorticoid receptor [1] is 15.9 nM; at Glucocorticoid receptor [2], 119 nM; on Glucocorticoid receptor [3], 8.6 nM; on Glucocorticoid receptor [6], 36.1 nM; in test [7], greater than 5 µM. Also, the Efficacy was found to be 68% in [4] and 61% in [5]. Also, the Ratio Ki in test [8] was found to be 66.
With `CC(C)(C(=O)Nc1nncs1)[C@H]1c2ccccc2Oc2cc(O)ccc21`, the Ki at Estrogen receptor was determined as 5.5 µM. The EC50 on Glucocorticoid receptor [1] was 7.8 nM; on Glucocorticoid receptor [2] it was 85.7 nM; at Glucocorticoid receptor [3], 3.5 nM; on Glucocorticoid receptor [6] it was 91.3 nM; in test [7] it was greater than 5 µM. Further, the Efficacy in test [4] was found to be 62%; in test [5] it was 46%. In addition, the Ratio Ki in test [8] was 66.
`CC(C)(C(=O)Nc1nccs1)[C@H]1c2ccccc2Oc2cc(O)ccc21` gave an inhibition constant (Ki) on Estrogen receptor of 2.3 µM. The concentration giving a half-maximal response (EC50) at Glucocorticoid receptor [1] was 17.5 nM; at Glucocorticoid receptor [2] it was 60.1 nM; on Glucocorticoid receptor [3], 9.3 nM; on Glucocorticoid receptor [6], 27.1 nM; in test [7] it was greater than 5 µM. The Efficacy in test [4] worked out at 68%; in test [5], 30%. Besides, the Ratio Ki in test [8] amounted to 73.
As to `CC(C)(C(=O)Nc1nccs1)[C@@H](c1ccccc1)c1ccc(O)c(Br)c1`, at Estrogen receptor, the Ki was greater than 50 µM. Further, the EC50 is 40.1 nM at Glucocorticoid receptor [1]; 115 nM at Glucocorticoid receptor [2]; 8.6 nM at Glucocorticoid receptor [3]; 142 nM at Glucocorticoid receptor [6]; greater than 5 µM in test [7]. The Efficacy in test [4] came out at 71%; in [5], 48%. The Ratio Ki in test [8] was 66.
As for `CC(C)(C(=O)Nc1nccs1)[C@@H](c1ccccc1)c1ccc(O)cc1`, the Ki at Estrogen receptor is greater than 100 µM. Besides, the EC50 on Glucocorticoid receptor [1] was 40.9 nM; on Glucocorticoid receptor [2], 372 nM; at Glucocorticoid receptor [3], 29.5 nM; on Glucocorticoid receptor [6], 251 nM; in test [7], greater than 5 µM. Besides, the Efficacy in test [4] worked out at 52%; in test [5], 21%. The Ratio Ki in [8] came to 227.
